Measurements taken from ChEMBL document CHEMBL1129335, “Synthesis and structure-activity relationships of 2-substituted D-tryptophan-containing peptidic endothelin receptor antagonists: importance of the C-2 substituent of the D-tryptophan residue for endothelin A and B receptor subtype selectivity” (J Med Chem, 1996).

Columns and labels:
[1] = target: T1, Endothelin receptor type B (Sus scrofa, UniProt P35463); experiment: Binding affinity towards endothelin B receptor in porcine cerebellum membranes; assay type: cell membranes, Membrane
T1 sequence (P35463 whole entry): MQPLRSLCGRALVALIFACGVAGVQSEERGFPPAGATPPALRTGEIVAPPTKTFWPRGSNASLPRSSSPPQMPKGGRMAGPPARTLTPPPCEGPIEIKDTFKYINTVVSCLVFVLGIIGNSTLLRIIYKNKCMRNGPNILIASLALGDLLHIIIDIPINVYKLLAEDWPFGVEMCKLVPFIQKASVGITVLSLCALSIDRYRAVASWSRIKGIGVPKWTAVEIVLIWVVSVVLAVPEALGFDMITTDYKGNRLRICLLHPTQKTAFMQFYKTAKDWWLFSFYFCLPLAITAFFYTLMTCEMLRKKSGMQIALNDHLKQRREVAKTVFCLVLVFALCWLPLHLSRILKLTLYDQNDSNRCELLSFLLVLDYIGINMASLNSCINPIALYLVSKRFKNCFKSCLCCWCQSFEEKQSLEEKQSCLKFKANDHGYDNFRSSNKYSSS
Method in brief: (§1)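 Competitive binding in porcine membranes: aortic smooth muscle for ETA and cerebellum for ETB, run by a previously reported method. Variation was generally within 10%.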

[2] = target: T2, Endothelin receptor type B (Homo sapiens, UniProt P24530); experiment: Binding affinity rowards Endothelin B receptor in human girardi heart cell membranes
T2 sequence (P24530 whole entry): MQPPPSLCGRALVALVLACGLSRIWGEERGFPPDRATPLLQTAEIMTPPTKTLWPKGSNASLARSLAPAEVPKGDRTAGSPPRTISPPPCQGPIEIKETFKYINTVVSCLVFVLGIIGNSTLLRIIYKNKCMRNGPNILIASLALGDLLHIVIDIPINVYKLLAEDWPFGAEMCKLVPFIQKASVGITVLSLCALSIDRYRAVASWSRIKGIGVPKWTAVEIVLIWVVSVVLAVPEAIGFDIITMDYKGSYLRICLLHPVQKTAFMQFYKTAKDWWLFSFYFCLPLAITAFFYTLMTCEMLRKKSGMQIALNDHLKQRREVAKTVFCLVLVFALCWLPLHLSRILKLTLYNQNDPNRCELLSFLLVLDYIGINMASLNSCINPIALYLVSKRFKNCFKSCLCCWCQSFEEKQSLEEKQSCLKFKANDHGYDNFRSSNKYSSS
Method in brief: (§2)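 Membrane binding assay on human receptors. ETA came from the neuroblastoma-derived line SK-N-MC and ETB from Girardi heart cells. Inhibition was expressed as IC50.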

Endothelin-1 receptor [3] = target: T3, Endothelin-1 receptor (Sus scrofa, UniProt Q29010); experiment: Binding affinity towards endothelin A receptor in porcine aortic smooth muscle membranes.; method in brief: as §1
T3 sequence (Q29010 whole entry): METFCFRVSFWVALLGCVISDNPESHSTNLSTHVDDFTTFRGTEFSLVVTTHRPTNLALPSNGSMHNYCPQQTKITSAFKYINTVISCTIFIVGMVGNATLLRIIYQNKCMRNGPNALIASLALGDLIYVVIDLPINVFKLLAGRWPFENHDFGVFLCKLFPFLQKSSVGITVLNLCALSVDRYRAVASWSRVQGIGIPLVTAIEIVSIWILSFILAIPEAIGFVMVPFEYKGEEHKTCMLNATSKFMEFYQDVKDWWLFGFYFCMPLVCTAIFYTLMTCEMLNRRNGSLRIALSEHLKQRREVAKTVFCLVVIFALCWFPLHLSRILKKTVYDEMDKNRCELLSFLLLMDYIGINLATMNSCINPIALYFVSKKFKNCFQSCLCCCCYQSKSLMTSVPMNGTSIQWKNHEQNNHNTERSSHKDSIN

Endothelin-1 receptor [4] = target: T4, Endothelin-1 receptor (Homo sapiens, UniProt P25101); experiment: Binding affinity towards Endothelin A receptor in human neuroblastoma-derived cell line SK-N-MC membranes; assay type: cell-based; method in brief: as §2
T4 sequence (P25101 whole entry): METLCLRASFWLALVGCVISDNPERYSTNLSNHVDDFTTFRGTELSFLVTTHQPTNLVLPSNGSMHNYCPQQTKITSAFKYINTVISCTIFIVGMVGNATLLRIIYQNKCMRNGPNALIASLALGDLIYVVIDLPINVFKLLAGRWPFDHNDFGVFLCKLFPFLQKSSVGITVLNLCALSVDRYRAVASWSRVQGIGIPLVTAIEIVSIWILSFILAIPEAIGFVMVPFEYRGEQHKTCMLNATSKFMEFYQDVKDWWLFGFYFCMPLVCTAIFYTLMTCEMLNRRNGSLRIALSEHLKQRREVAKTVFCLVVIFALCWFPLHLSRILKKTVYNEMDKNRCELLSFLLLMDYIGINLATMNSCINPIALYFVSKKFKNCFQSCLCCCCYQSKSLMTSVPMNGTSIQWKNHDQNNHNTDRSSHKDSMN

[5] = Antagonistic activity against Endothelin B receptor by BQ-3020 induced constriction in isolated rabbit pulmonary arteries; assay type: functional; conditions: Oryctolagus cuniculus; read-out: pA2 (converted)
Method in brief: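 Isolated rabbit pulmonary arteries were contracted with the ETB-selective agonist BQ-3020, following a previously reported protocol. Antagonist potency was given as pA2.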

[6] = target: T2, Endothelin receptor type B; experiment: Binding affinity towards Endothelin B receptor in human girardi heart cell membranes; method in brief: as §2
[7] = Inhibitory activity against ET 1 induced calcium increase in human Girardi heart cells; assay type: functional, cell-based
Method in brief: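 Intracellular Ca2+ rise in intact human Girardi heart cells was induced by ET-1, run by a reported method. Inhibition was expressed as IC50. Compounds were also applied alone at 100 µM to check for any rise in [Ca2+]i.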

[8] = Ability to antagonize ET-A mediated vasoconstrictor activity in isolated porcine coronary arteries; assay type: functional; conditions: read-out: pA2 (converted)
Method in brief: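 Isolated porcine coronary artery rings were contracted with ET-1, an ETA-mediated response, following a reported method. Antagonism was quantified as a pA2 value.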

[9] = Ability to antagonize ET-1 mediated constriction in rabbit pulmonary arteries; assay type: functional, Oryctolagus cuniculus

IC50 [1] [nM]	IC50 [2] [nM]	IC50 (Endothelin-1 receptor [3]) [nM]	IC50 (Endothelin-1 receptor [4]) [nM]	IC50 [6] [nM]	IC50 [7] [nM]	Structure (SMILES)	Kb [5] [nM]	Kb [8] [nM]	pA2 [9]
1.8	3.6	1.9	6.4	–	–	CCSCC(NC(=O)[C@@H](Cc1c(Br)[nH]c2ccccc12)NC(=O)C(CC(C)C)NC(=O)N1[C@H](C)CCC[C@@H]1C)C(=O)O (stereo not given in full)	–	–	–
2.3	–	–	2400	5	4	CCCCC(NC(=O)[C@@H](Cc1c(C#N)[nH]c2ccccc12)NC(=O)C(NC(=O)N1[C@H](C)CCC[C@@H]1C)C(C)C)C(=O)O (stereo not given in full)	3.16	–	–
0.81	–	3.8	13	1.1	–	CCCCC(NC(=O)[C@@H](Cc1c(Br)[nH]c2ccccc12)NC(=O)C(NC(=O)N1[C@H](C)CCC[C@@H]1C)C1CC1)C(=O)O (stereo not given in full)	–	12.6	6.4
